From ChEMBL document CHEMBL4196180, “Semisynthesis of ω-Hydroxyalkylcarbonate Derivatives of Hydroxytyrosol as Antitrypanosome Agents” (J Nat Prod, 2018)

Columns and labels:
[1] = tested on: Trypanosoma brucei brucei; assay: Anti-parasitic activity against Trypanosoma brucei brucei 427 infected in human MRC5 cells assessed as reduction in parasite proliferation after 72 hrs by Alamar blue assay; format: functional, organism-based; conditions: Trypanosoma brucei, 427, 72 h; in the assay text read “bloodstream forms” for “infected in human MRC5 cells”
Procedure, shortened: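 Bloodstream-form T. brucei brucei single-marker S427 (S16), grown in HMI-9 with 10% hiFBS at 37 °C, 5% CO2. Parasites seeded at 1 × 10^4 BSF/mL with increasing compound concentrations for 72 h at 37 °C, 5% CO2. Proliferation read by alamarBlue fluorescence (ex 550/em 590 nm); IC50 = 50% inhibition of parasite growth.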

[2] = tested on: Trypanosoma brucei brucei; assay: Potency index, ratio of hydroxytyrosol IC50 to compound IC50 for Trypanosoma brucei brucei 427 […]; format: functional
Procedure, shortened: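 Activity gain calculated as IC50 of hydroxytyrosol against bloodstream-form T. brucei divided by IC50 of the derivative. Both come from the 72 h alamarBlue assay.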

MRC5 = assay: Cytotoxicity against human MRC5 cells assessed as inhibition of cell growth after 72 hrs by MTT assay; format: cell-based; conditions: MRC5, 72 h
Procedure, shortened: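 MRC-5 lung fibroblasts kept in low-glucose DMEM with 10% hiFBS and penicillin/streptomycin at 37 °C, 5% CO2, 100% humidity. Cells trypsinized (0.25%), seeded at 5000 cells/well with increasing compound concentrations, incubated 72 h at 37 °C. MTT colorimetric read-out; IC50 = concentration inhibiting growth 50% vs untreated cells.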

[3] = Selectivity index, ratio of IC50 for MRC5 cells to IC50 for Trypanosoma brucei brucei 427 […]; format: toxicity, cell-based; conditions: read-out: Ratio IC50
[4] = tested on: Trypanosoma brucei brucei; assay: Anti-parasitic activity against Trypanosoma brucei brucei 427 bloodstream forms assessed as reduction in parasite proliferation after 72 hrs by Alamar blue assay; conditions: Trypanosoma brucei, 427, 72 h

| SMILES | IC50 [1] [µM] | Ratio IC50 [2] | IC50 (MRC5) [µM] | selectivity ratio [3] | IC50 [4] [µM] |
| --- | --- | --- | --- | --- | --- |
| O=C(OCCCCOC(=O)OCCc1ccc(OCc2ccccc2)c(OCc2ccccc2)c1)OCCc1ccc(OCc2ccccc2)c(OCc2ccccc2)c1 | > 10 | – | – | – | – |
| O=C(OCCCCCCOC(=O)OCCc1ccc(OCc2ccccc2)c(OCc2ccccc2)c1)OCCc1ccc(OCc2ccccc2)c(OCc2ccccc2)c1 | 8.1 | 5.9 | – | – | – |
| O=C(OCCCCCCO)OCCc1ccc(O)c(O)c1 | 4.1 | 11.6 | > 50 | > 12 | – |
| O=C(OCCCCOC(=O)OCCc1ccc(O)c(O)c1)OCCc1ccc(O)c(O)c1 | 4 | 12 | > 50 | > 13 | – |
| CCCCCCCCCCCCOC(=O)OCCc1ccc(O)c(O)c1 | 1.1 | 44.4 | 12.4 | 12 | – |
| O=C(OCCCCCCCCO)OCCc1ccc(OCc2ccccc2)c(OCc2ccccc2)c1 | – | 8.3 | – | – | 5.7 |
| CCCCCCOC(=O)OCCc1ccc(OCc2ccccc2)c(OCc2ccccc2)c1 | > 10 | – | – | – | – |
| O=C(OCCOC(=O)OCCc1ccc(OCc2ccccc2)c(OCc2ccccc2)c1)OCCc1ccc(OCc2ccccc2)c(OCc2ccccc2)c1 | – | 8.4 | – | – | 5.7 |
| CCCCCCOC(=O)OCCc1ccc(O)c(O)c1 | 0.2 | 263.9 | 11.2 | 62 | – |
| O=C(OCCO)OCCc1ccc(O)c(O)c1 | 6.4 | 7.4 | – | – | – |
| O=C(OCCCCCCCCO)OCCc1ccc(O)c(O)c1 | – | 32.8 | > 50 | > 35 | 1.5 |
| O=C(OCCc1ccc(O)c(O)c1)OCCc1ccc(O)c(O)c1 | 1.3 | 37.1 | > 50 | > 39 | – |
| CCCCCCCCCCCCCCCCOC(=O)OCCc1ccc(O)c(O)c1 | 6.2 | 7.7 | – | – | – |
| O=C(OCCCCO)OCCc1ccc(OCc2ccccc2)c(OCc2ccccc2)c1 | > 10 | – | – | – | – |
| O=C(OCCCCCCOC(=O)OCCc1ccc(O)c(O)c1)OCCc1ccc(O)c(O)c1 | 2.1 | 22.6 | > 50 | > 24 | – |
| O=C(OCCCCCCO)OCCc1ccc(OCc2ccccc2)c(OCc2ccccc2)c1 | 4.1 | 11.6 | > 50 | > 12 | – |
| CCCCCCCCCCCCOC(=O)OCCc1ccc(OCc2ccccc2)c(OCc2ccccc2)c1 | > 10 | – | – | – | – |
| O=C(OCCCCO)OCCc1ccc(O)c(O)c1 | > 10 | – | – | – | – |
| O=C(OCCc1ccc(OCc2ccccc2)c(OCc2ccccc2)c1)OCCc1ccc(OCc2ccccc2)c(OCc2ccccc2)c1 | > 10 | – | – | – | – |
| CCCCCCCCOC(=O)OCCc1ccc(O)c(O)c1 | – | 89.6 | 37.9 | 72 | 0.5 |
| O=C(OCCCCCCCCOC(=O)OCCc1ccc(OCc2ccccc2)c(OCc2ccccc2)c1)OCCc1ccc(OCc2ccccc2)c(OCc2ccccc2)c1 | 6.2 | 7.7 | – | – | – |
| CCOC(=O)OCCc1ccc(O)c(O)c1 | 1.4 | 33.7 | 34.5 | 25 | – |
| CCCCCCCCCCCCCCOC(=O)OCCc1ccc(O)c(O)c1 | 1.4 | 33.2 | 9.1 | 6 | – |
| O=C(OCCO)OCCc1ccc(OCc2ccccc2)c(OCc2ccccc2)c1 | 9.4 | 5 | – | – | – |
| O=C(OCCCCCCCCOC(=O)OCCc1ccc(O)c(O)c1)OCCc1ccc(O)c(O)c1 | 1 | 47.5 | > 50 | > 50 | – |
| O=C(OCCOC(=O)OCCc1ccc(O)c(O)c1)OCCc1ccc(O)c(O)c1 | 3.8 | 12.6 | > 50 | > 13 | – |
| CCCCOC(=O)OCCc1ccc(O)c(O)c1 | 7.2 | 6.6 | – | – | – |
